# Measurements taken from ChEMBL document CHEMBL1155568, “Biological characterization of fusapyrone and deoxyfusapyrone, two bioactive secondary metabolites of Fusarium semitectum” (J Nat Prod, 2000).
# Calls of active or inactive are those of the source. The calls are words filed in the database; no cut-off is given here.
# Tests used:
# Nakaseomyces glabratus = assay: Antifungal activity against Candida glabrata at 50 ug/disk by paper disk method; assay type: functional, organism-based
# Pichia kluyveri = assay: Antifungal activity against Pichia kluyveri ITEM 1649 at 15 ug/disk by paper disk method; assay type: functional
# Procedure, shortened: (§1)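 Agar overlay disk diffusion on plant-derived filamentous fungi and yeasts: 0.7% water-agar seeded with 10^4 conidia/mL or a yeast cell suspension, poured over PDA. 6-mm cellulose disks were loaded from methanolic solutions and air-dried, with nystatin as comparator. Plates ran 24-72 h at 25 °C; inhibition halo was measured over three disks. Agar beneath disks was subcultured on PDA to separate fungicidal from fungistatic, scored in four classes; run twice, averaged.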
# Fusarium subglutinans = assay: Antifungal activity against Fusarium subglutinans at 15 ug/disk by paper disk method; assay type: functional
# Procedure, shortened: (§2)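 Agar diffusion: a 0.7% water-agar overlay carrying 10^4 conidia/mL (or yeast cells) is poured on PDA. 6-mm cellulose disks loaded with methanolic compound at 5 or 15 µg/disk are air-dried and applied, with nystatin as comparator. Plates incubated 24-72 h at 25 °C; inhibition halo diameter read from three disks. Agar under each disk is subcultured on PDA to score fungicidal/fungistatic effect. Experiment run twice and averaged.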
# Alternaria alternata [1] = assay: Antifungal activity against Alternaria alternata ITEM 468 at 15 ug/disk by paper disk method; assay type: functional; conditions: read-out: IZ; procedure, shortened: as §2
# Alternaria alternata [2] = assay: Antifungal activity against Alternaria alternata ITEM 511 at 15 ug/disk by paper disk method; assay type: functional; conditions: read-out: IZ; procedure, shortened: as §2
# Alternaria alternata [3] = assay: Antifungal activity against Alternaria alternata ITEM 526 at 15 ug/disk by paper disk method; assay type: functional; conditions: read-out: IZ; procedure, shortened: as §2
# Ascochyta rabiei = assay: Antifungal activity against Ascochyta rabiei ITEM 1067 at 15 ug/disk by paper disk method; assay type: functional; conditions: read-out: IZ; procedure, shortened: as §2
# Botrytis cinerea [4] = assay: Antifungal activity against Botrytis cinerea ITEM 966 at 15 ug/disk by paper disk method; assay type: functional; conditions: read-out: IZ; procedure, shortened: as §2
# Botrytis cinerea [5] = assay: Antifungal activity against Botrytis cinerea at 15 ug/disk by paper disk method; assay type: functional; conditions: read-out: IZ; procedure, shortened: as §2
# [6] = system: Cladosporium cladosporioides; assay: Antifungal activity against Cladosporium cladosporioides ITEM 2079 at 15 ug/disk by paper disk method; assay type: functional; conditions: read-out: IZ; procedure, shortened: as §2
# Cladosporium cucumerinum = assay: Antifungal activity against Cladosporium cucumerinum ITEM 2095 at 15 ug/disk by paper disk method; assay type: functional; conditions: read-out: IZ; procedure, shortened: as §2
# [7] = system: Colletotrichum gloeosporioides; assay: Antifungal activity against Colletotrichum gloeosporioides ITEM 1729 at 15 ug/disk by paper disk method; assay type: functional; conditions: read-out: IZ; procedure, shortened: as §2
# Fusarium graminearum = assay: Antifungal activity against Fusarium graminearum ITEM 2 at 15 ug/disk by paper disk method; assay type: functional; conditions: read-out: IZ
# Procedure, shortened: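 Agar overlay diffusion: 0.7% water-agar with 10^4 conidia/mL of test fungus poured over PDA; 6-mm cellulose disks impregnated with methanolic compound solution, air-dried. Incubated 25 °C for 24-72 h by fungus; growth-inhibition halo diameter from three replicate disks. Agar under disks then subcultured on PDA to score fungicidal/fungistatic classes. Repeated twice, averaged.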
# Fusarium verticillioides = assay: Antifungal activity against Fusarium moniliforme ITEM 1497 at 15 ug/disk by paper disk method; assay type: functional; conditions: read-out: IZ; procedure, shortened: as §2
# Fusarium oxysporum [8] = assay: Antifungal activity against Fusarium oxysporum ITEM 149 at 15 ug/disk by paper disk method; assay type: functional; conditions: read-out: IZ; procedure, shortened: as §2
# Fusarium oxysporum [9] = assay: Antifungal activity against Fusarium oxysporum ITEM 1462 at 15 ug/disk by paper disk method; assay type: functional; conditions: read-out: IZ; procedure, shortened: as §2
# Penicillium verrucosum = assay: Antifungal activity against Penicillium verrucosum ITEM 439 at 15 ug/disk by paper disk method; assay type: functional; conditions: read-out: IZ; procedure, shortened: as §1
# [10] = system: Fusarium oxysporum f. sp. lycopersici; assay: Antifungal activity against Fusarium oxysporum f. sp. lycopersici ITEM 1462 at 15 ug/disk by paper disk method; assay type: functional; conditions: read-out: IZ; procedure, shortened: as §2
# Fusarium incarnatum = assay: Antifungal activity against Fusarium semitectum ITEM 393 at 15 ug/disk by paper disk method; assay type: functional; conditions: read-out: IZ; procedure, shortened: as §2
# Plenodomus tracheiphilus = assay: Antifungal activity against Phoma tracheiphilla ITEM 1605 at 15 ug/disk by paper disk method; assay type: functional; conditions: read-out: IZ; procedure, shortened: as §1
# Candida maltosa = assay: Antifungal activity against Candida maltosa ITEM 1639 at 15 ug/disk by paper disk method; assay type: functional; conditions: read-out: IZ; procedure, shortened: as §2
# Wickerhamomyces anomalus = assay: Antifungal activity against Pichia anomala ITEM 1661 at 15 ug/disk by paper disk method; assay type: functional; conditions: Hansenula anomala; read-out: IZ; procedure, shortened: as §1
# Starmera dryadoides = assay: Antifungal activity against Pichia dryadoides ITEM 1663 at 15 ug/disk by paper disk method; assay type: functional; conditions: Liangdongia dryadoides; read-out: IZ; procedure, shortened: as §1
# [11] = system: Meyerozyma guilliermondii; assay: Antifungal activity against Pichia guilliermondii ITEM 1644 at 15 ug/disk by paper disk method; assay type: functional; conditions: read-out: IZ; procedure, shortened: as §1
# Saccharomyces cerevisiae = assay: Antifungal activity against Saccharomyces cerevisiae ITEM 1633 at 15 ug/disk by paper disk method; assay type: functional; conditions: read-out: IZ; procedure, shortened: as §1
# Rhodotorula mucilaginosa = assay: Antifungal activity against Rhodotorula pilimanae at 15 ug/disk by […]; assay type: functional; conditions: read-out: IZ
# Candida albicans = assay: Antifungal activity against Candida albicans Y01009 after 24 hrs by broth micromethod assay; assay type: functional
# Procedure, shortened: (§3)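 Broth microdilution in YNB with 0.5% glucose, phosphate buffer pH 7, using ten 2-fold dilutions (50-0.097 µg/mL). Inoculum from 24-48 h Sabouraud agar cultures, final 5 × 10^2 cells for C. albicans and C. kefyr, 5 × 10^3 cells/conidia for C. glabrata, Cryptococcus neoformans and Aspergillus. Incubated at 35 °C up to 72 h, read every 24 h. MIC is the complete absence of growth versus medium controls.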
# Cryptococcus neoformans [12] = assay: Antifungal activity against Cryptococcus neoformans 14 after 24 hrs by broth micromethod assay; assay type: functional; procedure, shortened: as §3
# Cryptococcus neoformans [13] = assay: Antifungal activity against Cryptococcus neoformans 14 after 48 hrs by broth micromethod assay; assay type: functional; procedure, shortened: as §3
# Cryptococcus neoformans [14] = assay: Antifungal activity against Cryptococcus neoformans 14 after 72 hrs by broth micromethod assay; assay type: functional; procedure, shortened: as §3
# Aspergillus fumigatus [15] = assay: Antifungal activity against Aspergillus fumigatus 1 after 24 hrs by broth micromethod assay; assay type: functional; procedure, shortened: as §3
# Aspergillus fumigatus [16] = assay: Antifungal activity against Aspergillus fumigatus 1 after 48 hrs by broth micromethod assay; assay type: functional; procedure, shortened: as §3
# Aspergillus fumigatus [17] = assay: Antifungal activity against Aspergillus fumigatus 1 after 72 hrs by broth micromethod assay; assay type: functional; procedure, shortened: as §3
# Aspergillus niger [18] = assay: Antifungal activity against Aspergillus niger 2 after 24 hrs by broth micromethod assay; assay type: functional; procedure, shortened: as §3
# Aspergillus niger [19] = assay: Antifungal activity against Aspergillus niger 2 after 48 hrs by broth micromethod assay; assay type: functional; procedure, shortened: as §3
# Aspergillus niger [20] = assay: Antifungal activity against Aspergillus niger 2 after 72 hrs by broth micromethod assay; assay type: functional; procedure, shortened: as §3
# Aspergillus flavus [21] = assay: Antifungal activity against Aspergillus flavus 3 after 48 hrs by broth micromethod assay; assay type: functional; procedure, shortened: as §3
# Aspergillus flavus [22] = assay: Antifungal activity against Aspergillus flavus 3 after 72 hrs by broth micromethod assay; assay type: functional; procedure, shortened: as §3
# Cicer arietinum = assay: Phytotoxicity in chickpea leaf assessed as chlorosis in the leaf at 10^-3 M by leaf puncture assay; assay type: organism-based; conditions: in vivo, 1000 µM
# Procedure, shortened: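 Tomato and chickpea leaves were punctured and treated with toxin dissolved in MeOH and diluted with water (final 4% MeOH), tested from 10^-2 to 10^-7 M. Chlorosis and necrosis were recorded visually as spot symptoms.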
# Solanum lycopersicum = assay: Phytotoxicity against tomato assessed as seedling germination; assay type: organism-based; conditions: in vivo
# Procedure, shortened: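 Tomato seeds were surface-sterilized in 4% NaClO for 10 min and pregerminated 3 days in the dark. They were then placed 10 per dish on filter paper wetted with 2 mL of compound in 1% MeOH (10^-4 or 10^-5 M) and held 4 days at 25 °C under a 12-h photoperiod. Shoot and rootlet lengths were measured against control; done in triplicate, repeated once.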
# Priestia megaterium = assay: Antimicrobial activity against Bacillus megaterium at 30 ug/disk by agar diffusion method; assay type: functional, organism-based
smiles,measurement,setting,value
CCCCCCC(C)C/C(C)=C\C(C)/C=C(C)/C=C/C(O)C(C)(C)c1cc(O)c([C@@H]2O[C@@H](CO)C[C@@H](O)[C@@H]2O)c(=O)o1 (some centres not stated) [DEXOYFUSAPYRONE],Activity,Nakaseomyces glabratus,inactive
same,Activity,Pichia kluyveri,0 mm
same,Activity,Fusarium subglutinans,0 mm
same,zone of inhibition at 15 µg/disc,Alternaria alternata [1],10.8 mm
same,zone of inhibition at 15 µg/disc,Alternaria alternata [2],11 mm
same,zone of inhibition at 15 µg/disc,Alternaria alternata [3],11.7 mm
same,zone of inhibition at 15 µg/disc,Ascochyta rabiei,12 mm
same,zone of inhibition at 15 µg/disc,Botrytis cinerea [4],13.5 mm
same,zone of inhibition at 15 µg/disc,Botrytis cinerea [5],17 mm
same,zone of inhibition at 15 µg/disc,[6],16.2 mm
same,zone of inhibition at 15 µg/disc,Cladosporium cucumerinum,13.5 mm
same,zone of inhibition at 15 µg/disc,[7],13.8 mm
same,zone of inhibition at 15 µg/disc,Fusarium graminearum,10.8 mm
same,zone of inhibition at 15 µg/disc,Fusarium verticillioides,0 mm
same,zone of inhibition at 15 µg/disc,Fusarium oxysporum [8],4 mm
same,zone of inhibition at 15 µg/disc,Fusarium oxysporum [9],0 mm
same,zone of inhibition at 15 µg/disc,Penicillium verrucosum,11 mm
same,zone of inhibition at 15 µg/disc,[10],4 mm
same,zone of inhibition at 15 µg/disc,Fusarium incarnatum,8 mm
same,zone of inhibition at 15 µg/disc,Plenodomus tracheiphilus,16.3 mm
same,zone of inhibition at 15 µg/disc,Candida maltosa,0 mm
same,zone of inhibition at 15 µg/disc,Wickerhamomyces anomalus,0 mm
same,zone of inhibition at 15 µg/disc,Starmera dryadoides,0 mm
same,zone of inhibition at 15 µg/disc,[11],0 mm
same,zone of inhibition at 15 µg/disc,Saccharomyces cerevisiae,0 mm
same,zone of inhibition at 15 µg/disc,Rhodotorula mucilaginosa,0 mm
same,Activity,Candida albicans,>50 µg/mL
same,Activity,Cryptococcus neoformans [12],3.12 µg/mL
same,Activity,Cryptococcus neoformans [13],3.12 µg/mL
same,Activity,Cryptococcus neoformans [14],3.12 µg/mL
same,Activity,Aspergillus fumigatus [15],3.12 µg/mL
same,Activity,Aspergillus fumigatus [16],3.12 µg/mL
same,Activity,Aspergillus fumigatus [17],3.12 µg/mL
same,Activity,Aspergillus niger [18],1.56 µg/mL
same,Activity,Aspergillus niger [19],1.56 µg/mL
same,Activity,Aspergillus niger [20],1.56 µg/mL
same,Activity,Aspergillus flavus [21],1.56 µg/mL
same,Activity,Aspergillus flavus [22],1.56 µg/mL
same,Activity,Cicer arietinum,Active
same,Activity,Solanum lycopersicum,Not Active
same,Activity,Priestia megaterium,inactive
CCCCCCC(C)C/C(C)=C\C(/C=C(C)/C=C/C(O)C(C)(C)c1cc(O)c([C@@H]2O[C@@H](CO)C[C@@H](O)[C@@H]2O)c(=O)o1)CO (some centres not stated) [FUSAPYRONE],Activity,Nakaseomyces glabratus,inactive
same,Activity,Pichia kluyveri,0 mm
same,Activity,Fusarium subglutinans,6 mm
same,zone of inhibition at 15 µg/disc,Alternaria alternata [1],18.8 mm
same,zone of inhibition at 15 µg/disc,Alternaria alternata [2],18 mm
same,zone of inhibition at 15 µg/disc,Alternaria alternata [3],20.3 mm
same,zone of inhibition at 15 µg/disc,Ascochyta rabiei,35.8 mm
same,zone of inhibition at 15 µg/disc,Botrytis cinerea [4],29.3 mm
same,zone of inhibition at 15 µg/disc,Botrytis cinerea [5],30 mm
same,zone of inhibition at 15 µg/disc,[6],28.7 mm
same,zone of inhibition at 15 µg/disc,Cladosporium cucumerinum,33.3 mm
same,zone of inhibition at 15 µg/disc,[7],31.8 mm
same,zone of inhibition at 15 µg/disc,Fusarium graminearum,26.5 mm
same,zone of inhibition at 15 µg/disc,Fusarium verticillioides,20.1 mm
same,zone of inhibition at 15 µg/disc,Fusarium oxysporum [8],27.7 mm
same,zone of inhibition at 15 µg/disc,Fusarium oxysporum [9],28.3 mm
same,zone of inhibition at 15 µg/disc,Penicillium verrucosum,29.7 mm
same,zone of inhibition at 15 µg/disc,[10],30 mm
same,zone of inhibition at 15 µg/disc,Fusarium incarnatum,28.7 mm
same,zone of inhibition at 15 µg/disc,Plenodomus tracheiphilus,40 mm
same,zone of inhibition at 15 µg/disc,Candida maltosa,0 mm
same,zone of inhibition at 15 µg/disc,Wickerhamomyces anomalus,0 mm
same,zone of inhibition at 15 µg/disc,Starmera dryadoides,0 mm
same,zone of inhibition at 15 µg/disc,[11],0 mm
same,zone of inhibition at 15 µg/disc,Saccharomyces cerevisiae,0 mm
same,zone of inhibition at 15 µg/disc,Rhodotorula mucilaginosa,0 mm
same,Activity,Candida albicans,>50 µg/mL
same,Activity,Cryptococcus neoformans [12],3.12 µg/mL
same,Activity,Cryptococcus neoformans [13],3.12 µg/mL
same,Activity,Cryptococcus neoformans [14],3.12 µg/mL
same,Activity,Aspergillus fumigatus [15],1.56 µg/mL
same,Activity,Aspergillus fumigatus [16],1.56 µg/mL
same,Activity,Aspergillus fumigatus [17],1.56 µg/mL
same,Activity,Aspergillus niger [18],1.56 µg/mL
same,Activity,Aspergillus niger [19],1.56 µg/mL
same,Activity,Aspergillus niger [20],1.56 µg/mL
same,Activity,Aspergillus flavus [21],1.56 µg/mL
same,Activity,Aspergillus flavus [22],1.56 µg/mL
same,Activity,Cicer arietinum,Active
same,Activity,Solanum lycopersicum,Not Active
same,Activity,Priestia megaterium,inactive
